Source: PubChem
LEDGF integ inh – blocks HIV-1 LEDGF/p75-dependent DNA integration; TR-FRET IN-LEDGF/p75 DNA integration, Eu/Cy5; inhibition, % at 3.7 µM; 370,000 tested, 0.64% active; AID 743269;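 active means inhibition above the screen-wide mean plus 3 SD, cut at about 13% in these data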;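 further: signal is the Cy5 over europium emission ratio at 671 and 618 nm; 0% = plate median of compound wells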
UHRF1 MBD2 ctr – blocks human UHRF1 binding to methylated DNA. Q96T88. UHRF1 binding to methylated oligo, TR-FRET. inhibition, % at 4.4 µM. 370,000 tested, 0.75% active. AID 687016; in the data active means inhibition above about 21%;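 further: UHRF1 SRA domain binding a hemimethylated CpG hairpin DNA probe; 0% = median of test compound wells and 100% = reference inhibitor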
MBD2 DNA inh – blocks human MBD2 binding to methylated DNA; inhibition, % at 4.4 µM; TR-FRET, MBD2 binding to methylated oligonucleotide; Q9UBB5; 370,000 tested, 0.31% active; in the data active means inhibition above about 13%
Tn7 DDE FP – disrupts Tn7 cyclic peptide binding to fibrin D-Dimer-E complex; FP displacement of FITC-Tn7 peptide from fibrin DD(E); 0% = median of compound wells per plate; inhibition, % at 8.3 µM; 370,000 tested, 0.13% active;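 active means inhibition above the mean of compounds falling within the control limits plus 3 SD of them, cut at about 14% in these data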;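 further: 0% = plate median of compound wells and 100% = 10 µM Aha-Tn7 peptide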
Target sequence (P02675 whole entry, looked up): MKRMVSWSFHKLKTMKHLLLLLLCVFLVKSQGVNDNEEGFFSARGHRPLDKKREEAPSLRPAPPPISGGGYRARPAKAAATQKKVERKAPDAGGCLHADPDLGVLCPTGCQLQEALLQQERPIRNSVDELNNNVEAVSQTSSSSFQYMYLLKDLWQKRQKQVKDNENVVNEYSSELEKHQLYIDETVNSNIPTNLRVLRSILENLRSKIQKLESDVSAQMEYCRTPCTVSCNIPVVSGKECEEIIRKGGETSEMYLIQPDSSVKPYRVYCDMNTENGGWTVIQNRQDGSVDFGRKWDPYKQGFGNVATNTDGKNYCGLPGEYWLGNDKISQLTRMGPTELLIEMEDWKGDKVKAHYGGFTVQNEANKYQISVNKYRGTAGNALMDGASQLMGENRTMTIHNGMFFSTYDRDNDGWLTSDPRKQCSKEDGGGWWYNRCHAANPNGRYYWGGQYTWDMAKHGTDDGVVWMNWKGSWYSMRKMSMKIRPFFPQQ
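System: human fibrin DD(E); quantity: Fibrin-DD(E) at 2 µM final; also added: fluorescent Tn7 probe at 0.1 µM; compound dosing: single nominal test concentration of 8.3 µM per compound; schedule: 10 min preincubation, 3 h with tracer, room temperature; detection: fluorescence polarization of the labelled Tn7 tracer; repeats: one replicate per compound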
Tn6 DDE FP – DD(E)-Tn6 binding inhibition, primary FP screen. inhibition, % at 8.3 µM. 370,000 tested, 0.21% active. P02675. Fibrin DD(E) TRITC-Tn6 fluorescence polarization displacement;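 active means inhibition above a per-campaign cutoff: mean of compounds within control limits plus 3 SD, cut at about 15% in these data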;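 further: 0% = median of all compound wells on the plate and 100% = blocking peptide control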
TDP2 absorb – TDP2 (human) inhibition, absorbance primary screen; 370,000 tested, 0.34% active; inhibition, % at 12.8 µM; recombinant TDP2, T5PNP hydrolysis, p-nitrophenol absorbance 415 nm; O95551;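 active means inhibition above the mean of all tested compounds plus 3 SD, set per campaign, cut at about 25% in these data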;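 further: 0% = DMSO with enzyme and 100% = buffer with substrate but no TDP2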
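Test system: human TDP2 enzyme; Input: 120 nM TDP2 per well; Buffer or medium: Mg2+-containing Tris-HCl buffer, pH 7.5; Reagent: 5 mM T5PNP; Dosing: 12.8 µM single point, 1% DMSO; Incubation: reaction 2 h, 37 °C; Detection: p-Nitrophenol epi absorbance; Read-out: % inhibition relative to enzyme-containing and enzyme-free wells; Replicates: single well per compound.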
IN multimer act – activates HIV-1 integrase multimerization in LEDGF counter-screen. shares compounds with LEDGF integ inh. 2,000 tested, 17% active. TR-FRET HIV-1 integrase multimerization, biochemical. activation, % at 7.7 µM; in the data active means activation above about 8.9%
TRFRET interf – TR-FRET optical interference, LEDGF/p75 integration counter-screen; shares compounds with LEDGF integ inh; TR-FRET optical interference counterscreen, HIV-1 IN multimerization; inhibition, % at 7.7 µM; 2,000 tested, under 10 active;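 active means inhibition above the mean over all tested compounds plus 3 SD, which no compound reached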;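 further: 0% = integrase with antibodies and DMSO and 100% = antibodies without integrase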
LEDGF integ conf – confirmation of HIV-1 LEDGF/p75-dependent integration inhibitors; shares compounds with LEDGF integ inh; TR-FRET LEDGF/p75-dependent HIV-1 integration, biochemical; inhibition, % at 3.7 µM; 2,000 tested, 36% active; AID 1053136; in the data active means inhibition above about 14%
The depositor's hits bear a star; · = no result shown. An excerpt weighted towards active compounds, which were near 1.9% of everything screened.

SMILES	LEDGF integ inh	UHRF1 MBD2 ctr	MBD2 DNA inh	Tn7 DDE FP	Tn6 DDE FP	TDP2 absorb	IN multimer act	TRFRET interf	LEDGF integ conf
C[C@H](CO)N1C[C@H](C)[C@@H](CN(C)C(=O)CCC(F)(F)F)OCc2cn(nn2)CCCC1=O	0	0	-5	-3	2	-5	·	·	·
O=C(O)c1cccc(-n2cccc2/C=N/O)c1	9	16	4	-1	4	-4	·	·	·
CCc1nc2ccc(C(=O)NCc3cccs3)cn2c1N(CCC(C)C)CCN(C)C	14*	-3	-2	-3	-2	-1	0	0	6
CC(C)(C)n1nnnc1C(c1ccc(F)cc1)N(Cc1ccc(F)cc1)Cc1ccco1 (centres undefined)	4	1	-4	9	-5	-1	·	·	·
Cc1cc(C(=O)COc2cccnc2[N+](=O)[O-])c(C)n1Cc1cccs1	14*	1	-1	6	3	10	2	-8	5
CNC(=S)N/N=C/c1ccc(-c2ccc(C(=O)O)cc2)o1	4	3	-2	4	2	2	·	·	·
COc1ccc(CN(C)C(=O)CCNS(=O)(=O)c2ccccc2)c(OC)c1	23*	-2	-4	-2	-6	4	0	1	-11
COC(=O)C1=C(C)N(CC(C)C)C(=S)NC1c1cccc(OC)c1 (centres undefined)	-3	2	1	-1	3	5	·	·	·
COc1cc2c(c3c1c(=O)c1ccccc1n3C)C=CC(C)(C)O2	-1	-1	0	7	-1	-8	·	·	·
Cc1cc(-c2n[nH]c(=S)n2N=Cc2cccc(OCc3ccccc3)c2)n[nH]1	1	-1	3	-1	-1	6	·	·	·
Cc1ccc(S(=O)(=O)c2nc(-c3ccco3)oc2SC(C)C)cc1	16*	1	-8	5	0	-12	3	-14	2
CCOC(=O)[C@]12CCCCC/C=C\1N(CCc1ccc(Cl)cc1)C(=O)[C@H]2CC(=O)N1CCCCC1	-1	1	-2	-2	1	1	·	·	·
Cc1nc2ccccc2nc1OCC(=O)Nc1ccccc1	17*	-2	-1	0	-3	3	1	-4	1
O=C(NC12CC3CC(CC(C3)C1)C2)N1CCN(c2ccccn2)CC1	49*	0	4	-6	4	-8	0	1	-7
CC(C)(C)c1cc(C(=O)N/N=C/c2ccccc2O)n(-c2ccccc2)n1	-9	7	4	-7	-5	-15	·	·	·
CC1(C(=O)NCCC(F)(F)F)Cc2c(-c3cccc(C(N)=O)c3)ccnc2O1 (centres undefined)	14*	1	-2	4	-1	3	-2	9	-2
Cc1nnc(N/N=C/c2cc(C)n(-c3ccc(F)cc3)c2C)n1N	45*	11	1	3	-1	62*	-2	10	-2
CC(CNc1ccccc1O)C(=O)O (centres undefined)	23*	19	-6	0	-6	11	11*	-39	-1
Cc1noc(C)c1C(=O)Nc1ccccc1-c1ccccc1	27*	0	1	-11	-1	5	0	0	1
COC(=O)C1=C(C)N(C)C(=O)NC1c1cc2c(cc1[N+](=O)[O-])OCO2 (centres undefined)	5	4	-4	-5	5	8	·	·	·
Cc1ccc(S(=O)(=O)Nc2ccc(Br)cc2/C=N/n2cnnc2)cc1	17*	19	9	0	1	10	0	0	28*
CC(=O)c1cccc(NC(=O)c2ccc(-n3cncn3)c3ccoc23)c1	7	6	5	0	6	-16	·	·	·
CCOC(=O)C(C)c1ccc2cc(OC)ccc2c1 (centres undefined)	-1	0	-4	8	-2	3	·	·	·
O=C1CC(NS(=O)(=O)c2ccc3ccccc3c2)CN1c1ccccc1 (centres undefined)	56*	-1	-4	-1	11	15	4	-21	4
O=C(NC(Cc1ccccc1)C(=O)O)/C(=C\c1ccco1)NC(=O)c1ccc(Br)cc1 (centres undefined)	22*	7	1	-2	-2	-18	0	-2	-2
SMILES	LEDGF integ inh	UHRF1 MBD2 ctr	MBD2 DNA inh	Tn7 DDE FP	Tn6 DDE FP	TDP2 absorb	IN multimer act	TRFRET interf	LEDGF integ conf
Cc1ccccc1C(=O)N1CCN(c2ccc(NC(=O)c3cccc(OC(C)C)c3)cc2)CC1	-3	5	-2	2	-10	-15	·	·	·
Cn1c(N)c(C(=O)COC(=O)c2cc(-c3ccco3)nc3ccccc23)c(=O)n(C)c1=O	29*	19	10	-5	-6	-1	22*	-78	62*
NC[C@H](O)c1ccc(O)c(O)c1	15*	5	4	-4	7	3	1	-7	-10
O=C(COc1ccccc1[N+](=O)[O-])NCCC1=CCCCC1	18*	-2	-2	5	4	-2	0	-2	-1
Cc1cc(=O)oc(C)c1C(=O)Nc1cccc2ccccc12	30*	-4	-2	-3	-4	9	0	-2	-1
CC(=O)c1cnc2cc(-c3ccc(C)cc3)nn2c1C	-1	-3	4	-4	-2	-10	·	·	·
CCOC(=O)c1c(C)c(C(=O)NC2CCCCCC2)c(C)n1C	66*	-2	1	-3	-2	14	-1	3	5
CCCOc1ccc(/C=N/Nc2ccccn2)cc1OC	-3	2	1	2	1	-1	·	·	·
C/C=C(\C)CN1CCCC(CO)(Cc2ccccc2)C1 (centres undefined)	14*	1	-5	-5	-6	-11	1	-3	1
O=C(Nc1ncc2c(n1)CC(c1ccco1)CC2=O)c1ccco1 (centres undefined)	13*	10	-3	-4	0	-9	1	-4	0
COC(=O)C1=C(C)N(Cc2ccccc2C(F)(F)F)C(=NCC2CC2)NC1CCc1ccccc1 (centres undefined)	4	-1	-6	2	-13	-11	·	·	·
O=C(CCc1c[nH]c2ccccc12)Nc1ccc(Oc2cccnc2)cc1	-6	-1	-3	9	9	0	·	·	·
CCOC(=O)c1cc(-c2ccc(N3CCOCC3)cc2)nn1-c1ccccc1	-1	5	3	4	3	6	·	·	·
